Consider seven compounds from article PMC4554820 (Bioorganic & medicinal chemistry, 2015).

For data set [1], the target named is T1, GAPDH (Oryctolagus cuniculus, UniProt P46406). The settings on record: HPLC-HRMS, cited from earlier work; for Products, GAPDH tryptic peptide V233-R246: comparison/previous work.
The conditions of data set [2]: PBS buffer, pH = 7.6; cited from earlier work.
Data set [3] is classed as physicochemical. The settings on record: for k (min^−1) in 1:1 MeOH : 0.1 N NaOH / k (min^−1) in 1:1 MeOH : PBS / t1/2 (min) in 1:1 MeOH : 0.1 N NaOH: decomposition; for k (min^−1) in 1:1 MeOH : PBS: 1:1 MeOH:PBS (100 mM, pH 7.4), room temperature. The procedure, abridged:
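The test compound in MeOH (1 mL) was mixed with 1 mL of 100 mM PBS pH 7.4 or 0.1 M NaOH in a sealed cuvette at rt. Loss of absorbance at 667 nm was read every 15 min for 10 h. Rate constants and half-lives came from the exponential decay.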

In data set [4] the target is T1, GAPDH. Briefly: Reversibility of GAPDH inhibition by DTT. Format: biochemical. The settings on record: GAPDH incubated with compound 1 hr, then DTT (10 mM) 1 hr.
Data set [5] can be described thus: Kinetic UV-vis decomposition in the presence of glutathione. It is filed as physicochemical. The note with it: PBS pH 7.4 + 2-fold GSH, room temperature.
For data set [6], the system named is porcine liver esterase (PLE). Briefly: Kinetic UV-vis decomposition in the presence of porcine liver esterase. The note with it: PBS buffer (3 % DMF) + PLE. Format: in vitro ADME.
Data set [7] relates to human platelet activation induced by (ADP). The data set can be described thus: Platelet activation inhibition. Format: cell-based. The settings on record: for platelet activation inhibition: PRP, ADP 5 μM.
In data set [8] the target is T1, GAPDH. The data set can be described thus: HPLC-HRMS assay of GAPDH modification. It is filed as biochemical. The note with it: incubated 1 hr rt, tryptic digestion. The procedure, abridged:
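Lyophilised GAPDH dissolved in 100 mM PBS pH 7.4, concentration set by A280 (ε 14600 M⁻¹cm⁻¹). Protein 100 µM final with test compound 1 mM final (added from MeOH stock) in water, 1 h rt. Trypsin digest (20:1 ratio) at 37 °C for 17 h, then diluted to 10 µM peptide. C18 LC with 0.1% formic acid water/MeOH gradient (5–95% over 10 min). Orbitrap HRMS, positive ESI. No-compound control.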

The subject of data set [9] is human platelet aggregation induced by ADP. Briefly: Platelet aggregation inhibition. Format: cell-based. The note with it: PRP, ADP 5 μM. The procedure, abridged:
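Human PRP came from blood spun at 100 g for 10 min, and PPP from PRP spun at 4500 g for 10 min. PRP or PPP plus CaCl₂ (2 mM) went into wells. The test compound (100, 75, 50, 10 µM) was added for 20 min at rt, then ADP 5 µM. Light transmission was read every 20 s with double-orbital agitation and normalised to PPP = 100% and PRP = 0%.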

Where [10] appears, read: 1:1 MeOH:phosphate buffered saline, pH 7.4.

Entries after “also recorded” stand apart in the source; their conditions may differ. Counter-ions that a name gives are not always drawn. Like-named read-outs stand apart in the source and are kept apart here.

T1 sequence (P46406 whole entry): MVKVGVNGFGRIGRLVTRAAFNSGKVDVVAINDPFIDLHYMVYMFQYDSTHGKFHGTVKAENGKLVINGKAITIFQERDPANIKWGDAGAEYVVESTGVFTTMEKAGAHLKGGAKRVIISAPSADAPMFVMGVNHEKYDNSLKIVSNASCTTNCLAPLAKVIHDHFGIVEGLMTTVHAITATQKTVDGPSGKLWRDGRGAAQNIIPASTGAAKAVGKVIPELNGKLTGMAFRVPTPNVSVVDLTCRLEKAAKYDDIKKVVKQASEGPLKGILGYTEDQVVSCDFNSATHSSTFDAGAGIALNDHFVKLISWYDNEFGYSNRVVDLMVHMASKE

As to `[Na+].[Na+].[O-][N+]([O-])=NO` [AS, Angeli’s salt (Na2N2O3, AS)], the “Products, GAPDH tryptic peptide V233-R246” value on GAPDH [1] is “sulfinamide as a major product and sulfinic acid as a minor product; also recorded: Sulfinamide; RSONH2; also recorded: Sulfinic acid; RSOOH”. Moreover, the “Products, GAPDH tryptic peptide I144-K160” value on GAPDH [1] (comparison) is given as “Internal disulfide; RSSR”.
For `CC(=O)OC1(N=O)CCCCC1` [Compound 1, 1-nitrosocyclohexyl acetate], at GAPDH [1], the “Products, GAPDH tryptic peptide V233-R246” value is reported as “sulfinic acid as a major product”.
With `O=NC1(OC(=O)C(F)(F)F)CCCCC1` [Compound 2, 1-nitrosocyclohexyl trifluoroacetate], the “Products, GAPDH tryptic peptide V233-R246” value at GAPDH [1] is “sulfinamide as a major product and sulfinic acid as a minor product”. In [2], the “t1/2 of HNO release” value is recorded as 121 milliseconds (ms).
Turning to `CC(=O)OC1(N=O)CCOCC1` [Compound 4, 4-Nitrosotetrahydro-2H-pyran-4-yl acetate], in [3] (1:1 MeOH:0.1 N NaOH), the half-life at 30 mM was found to be 0.2 h and the “k (min^−1) in 1:1 MeOH : 0.1 N NaOH” value was found to be 0.057 min⁻¹. In data set [3] (setting [10]), this compound came in with a half-life at 30 mM of 13 h. Besides, the “k (min^−1) in 1:1 MeOH : PBS” value in data set [3] was 0.00089 min⁻¹. Also, the “% of GAPDH activity restored by the addition of DTT” value (“% of GAPDH activity restored” for short) at GAPDH [4] is recorded as 22%. Further, in data set [5], the “k (min^−1) in PBS + 2-fold GSH” value amounted to 0.011 min⁻¹ and the “t1/2 (min) in PBS + 2-fold GSH” value is recorded as 65 min.
Consider `CC(C)(C)C(=O)OC1(N=O)CCOCC1` [Compound 5, 4-Nitrosotetrahydro-2H-pyran-4-yl pivalate], for which, in data set [3] (1:1 MeOH:0.1 N NaOH), the half-life at 30 mM was 31.2 h and the “k (min^−1) in 1:1 MeOH : 0.1 N NaOH” value turned out to be 0.00037 min⁻¹. The half-life at 30 mM in [3] (setting [10]) is 31.7 h. The “k (min^−1) in 1:1 MeOH : PBS” value in data set [3] came to 0.00036 min⁻¹. In addition, in [5], the “k (min^−1) in PBS + 2-fold GSH” value came out at 0.007 min⁻¹ and the “t1/2 (min) in PBS + 2-fold GSH” value was determined as 99 min.
In turn, `O=NC1(OC(=O)C(Cl)(Cl)Cl)CCOCC1` [Compound 6, 4-Nitrosotetrahydro-2H-pyran-4-yl 2,2,2-trichloroacetate] came in with a half-life at 30 mM in data set [3] (setting [10]) of 0.833 h. In addition, the “t1/2 (min) in 1:1 MeOH : 0.1 N NaOH” value in [3] (1:1 MeOH:0.1 N NaOH) was “decompose immediately and Fast”. The “k (min^−1) in 1:1 MeOH : PBS” value in [3] is 0.014 min⁻¹. The “decomposition rate constant k with PLE” value in data set [6] turned out to be 0.087 min⁻¹. In addition, the platelet activation inhibition result is “lower activity” in data set [7] (1 μM); “potent and similar effect” in data set [7] (100, 75, 50, and 10 μM). Further, the “inhibition of expression of the activated marker (CD62P)” value in [7] (10 μM, PRP incubated with ADP (2 μM)) is listed as 83%. For the same compound, on GAPDH [8], the “Products, GAPDH tryptic peptide I144-K160” value is “Internal disulfide; RSSR”. For the same compound, the “Products, GAPDH tryptic peptide V233-R246” value at GAPDH [8] is reported as “Sulfinamide; RSONH2; also recorded: Sulfinic acid; RSOOH”. For the same compound, on GAPDH [4], the “% of GAPDH activity restored” value was 19%. The “inhibition of platelet aggregation” value in data set [9] (10 μM, compared with positive control (PRP + ADP)) is “no effect”; in data set [9] (100 μM, 20 min incubation rt), “Complete inhibition”; in data set [9] (50 and 75 μM), “intermediate activities”. In [5], the “k (min^−1) in PBS + 2-fold GSH” value worked out at 0.173 min⁻¹. Besides, the “t1/2 (min) in PBS + 2-fold GSH” value in [5] is listed as 4 min.
In data set [3] (setting [10]), `CC(Cl)(Cl)C(=O)OC1(N=O)CCOCC1` [Compound 7, 4-Nitrosotetrahydro-2H-pyran-4-yl 2,2-dichloropropanoate] showed a half-life at 30 mM of 2 h. Moreover, the “t1/2 (min) in 1:1 MeOH : 0.1 N NaOH” value in [3] (1:1 MeOH:0.1 N NaOH) was “decompose immediately and Fast”. The “k (min^−1) in 1:1 MeOH : PBS” value in data set [3] was 0.0058 min⁻¹. Further, the “decomposition rate constant k with PLE” value in data set [6] turned out to be 0.03 min⁻¹. In addition, at GAPDH [8], the “Products, GAPDH tryptic peptide I144-K160” value is reported as “Internal disulfide; RSSR” and the “Products, GAPDH tryptic peptide V233-R246” value is “Sulfinamide; RSONH2; also recorded: Sulfinic acid; RSOOH”. Also, the “% of GAPDH activity restored” value at GAPDH [4] turned out to be 9%. In addition, in data set [5], the “k (min^−1) in PBS + 2-fold GSH” value came out at 0.0578 min⁻¹ and the “t1/2 (min) in PBS + 2-fold GSH” value worked out at 12 min.
